Experiments:
NoV VA115 P dimer = assay: Direct ESI-MS assay, NoV VA115 P dimer; design: species or system human NoV VA115 (GI.3); conditions: intrinsic (per binding site) association constant; aqueous ammonium acetate (200 mM), pH 7, 25 °C
Procedure, shortened: (§1)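 Recombinant P dimer, buffer-exchanged into ammonium acetate and quantified by UV, was mixed (e.g., 12 μM) with ganglioside oligosaccharide (e.g., 80 μM) and reference protein (4 μM). Nanoelectrospray in negative ion mode used capillary −0.8 kV, cone 60 V and source 60 °C. Runs covered ≥4 initial ligand concentrations in triplicate. Ka,int came from bound/free abundance ratios, corrected for nonspecific binding, with two equivalent sites.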

NoV VA387 P dimer = assay: Direct ESI-MS assay, NoV VA387 P dimer; design: species or system human NoV VA387 (GII.4); conditions: intrinsic (per binding site) association constant; aqueous ammonium acetate (200 mM), pH 7, 25 °C
Procedure, shortened: as §1

P dimer VA387 = P dimer VA387 (Human calicivirus NLV/VA98387/1998, UniProt Q913Z3); assay: Direct ESI-MS assay; type: binding; conditions: n = 3
Chain of P dimer VA387 (Q913Z3 222-539): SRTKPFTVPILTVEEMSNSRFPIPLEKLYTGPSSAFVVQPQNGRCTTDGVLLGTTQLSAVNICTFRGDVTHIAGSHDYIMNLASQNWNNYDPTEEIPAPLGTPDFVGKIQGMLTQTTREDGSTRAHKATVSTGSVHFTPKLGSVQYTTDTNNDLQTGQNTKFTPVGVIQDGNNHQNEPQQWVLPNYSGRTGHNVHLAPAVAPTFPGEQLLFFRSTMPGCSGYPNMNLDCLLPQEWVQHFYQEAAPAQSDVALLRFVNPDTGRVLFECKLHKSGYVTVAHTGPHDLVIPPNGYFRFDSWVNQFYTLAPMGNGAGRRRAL
Procedure, shortened: (§2)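 Recombinant P dimer (P domain residues 222–539, made in E. coli via a GST fusion system) was titrated with at least four initial oligosaccharide concentrations, in triplicate. Example mix: 12 μM dimer, 80 μM ligand, 4 μM reference protein. Bound/free abundance ratios were taken as solution ratios after nonspecific-binding correction. Ka,int was fitted assuming two independent, equivalent sites.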

P dimer VA115 = biological target: T1, P dimer VA115 (Human calicivirus NLV/VA98115/1998, UniProt Q91H12); assay: Direct ESI-MS assay; type: binding; conditions: n = 3
T1 sequence (Q91H12 227-545): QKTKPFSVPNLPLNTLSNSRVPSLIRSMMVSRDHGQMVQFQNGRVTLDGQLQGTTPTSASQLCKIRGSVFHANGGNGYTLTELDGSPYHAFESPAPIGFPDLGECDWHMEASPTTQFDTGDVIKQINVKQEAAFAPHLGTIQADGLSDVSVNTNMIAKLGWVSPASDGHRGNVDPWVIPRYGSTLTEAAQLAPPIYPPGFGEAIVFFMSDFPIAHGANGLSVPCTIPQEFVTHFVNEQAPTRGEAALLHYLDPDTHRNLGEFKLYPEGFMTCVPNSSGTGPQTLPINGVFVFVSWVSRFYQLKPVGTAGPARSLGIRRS
Procedure, shortened: as §2

Structure (SMILES)	Ka,int P dimer VA115 (NoV VA115 P dimer)	Ka,int P dimer VA387 (NoV VA387 P dimer)	Kd (P dimer VA387)	Kd (P dimer VA115)	Ka,int (P dimer VA115)
CC(=O)N[C@H]1[C@H](O[C@@H]2[C@H](O[C@]3(C(=O)O)C[C@H](O)[C@@H](NC(C)=O)[C@H]([C@H](O)[C@@H](CO)O[C@]4(C(=O)O)C[C@H](O)[C@@H](NC(C)=O)[C@H]([C@H](O)[C@H](O)CO)O4)O3)[C@@H](O)[C@H](O[C@H]3[C@H](O)[C@@H](O)C(O)O[C@@H]3CO)O[C@@H]2CO)O[C@H](CO)[C@H](O)[C@@H]1O (stereo partly drawn) [GD2]	700 ± 140 M^–1	150 ± 60 M^–1			
CC(=O)N[C@H]1[C@H](O[C@@H]2[C@H](O[C@]3(C(=O)O)C[C@H](O)[C@@H](NC(C)=O)[C@H]([C@H](O)[C@H](O)CO)O3)[C@@H](O)[C@H](O[C@H]3[C@H](O)[C@@H](O)C(O)O[C@@H]3CO)O[C@@H]2CO)O[C@H](CO)[C@H](O)[C@@H]1O[C@@H]1O[C@H](CO)[C@H](O)[C@H](O)[C@H]1O (stereo partly drawn) [GM1a, GM1a ganglioside oligosaccharide (Galb1-3GalNAcb1-4(Neu5Aca2-3)Galb1-4Glc)]			2860 µM	2500 µM	
CC(=O)N[C@H]1[C@H]([C@H](O)[C@H](O)CO)O[C@@](O[C@H](CO)[C@@H](O)[C@@H]2O[C@@](O[C@H]3[C@@H](O)[C@@H](CO)O[C@@H](O[C@H]4[C@H](O)[C@@H](O)C(O)O[C@@H]4CO)[C@@H]3O)(C(=O)O)C[C@H](O)[C@H]2NC(C)=O)(C(=O)O)C[C@@H]1O (stereo partly drawn) [GD3, GD3 ganglioside oligosaccharide (Neu5Aca2-8Neu5Aca2-3Galb1-4Glc)]			2940 µM	2380 µM	
CC(=O)NC1C(OC2C(CO)OC(OC3C(CO)OC(O)C(O)C3O)C(O)C2OC2(C(=O)O)CC(O)C(NC(C)=O)C(C(O)C(CO)OC3(C(=O)O)CC(O)C(NC(C)=O)C(C(O)C(CO)OC4(C(=O)O)CC(O)C(NC(C)=O)C(C(O)C(O)CO)O4)O3)O2)OC(CO)C(O)C1O (stereo not drawn) [GT2, GT2 ganglioside oligosaccharide (GalNAcb1-4(Neu5Aca2-8Neu5Aca2-8Neu5Aca2-3)Galb1-4Glc)]			> 10000 µM	4350 µM	
CC(=O)N[C@H]1[C@H](O[C@@H]2[C@H](O[C@]3(C(=O)O)C[C@H](O)[C@@H](NC(C)=O)[C@H]([C@H](O)[C@@H](CO)O[C@]4(C(=O)O)C[C@H](O)[C@@H](NC(C)=O)[C@H]([C@H](O)[C@@H](CO)O[C@]5(C(=O)O)C[C@H](O)[C@@H](NC(C)=O)[C@H]([C@H](O)[C@H](O)CO)O5)O4)O3)[C@@H](O)[C@H](O[C@H]3[C@H](O)[C@@H](O)C(O)O[C@@H]3CO)O[C@@H]2CO)O[C@H](CO)[C@H](O)[C@@H]1O[C@@H]1O[C@H](CO)[C@H](O)[C@H](O)[C@H]1O (stereo partly drawn) [GT1c]	260 ± 110 M^–1	<100 M^–1			
CC(=O)N[C@H]1[C@H](O[C@@H]2[C@H](O)[C@@H](O)[C@H](O[C@H]3[C@H](O)[C@@H](O)C(O)O[C@@H]3CO)O[C@@H]2CO)O[C@H](CO)[C@H](O)[C@@H]1O[C@@H]1O[C@H](CO)[C@H](O)[C@H](O[C@]2(C(=O)O)C[C@H](O)[C@@H](NC(C)=O)[C@H]([C@H](O)[C@H](O)CO)O2)[C@H]1O (stereo partly drawn) [GM1b, GM1b ganglioside oligosaccharide (Neu5Aca2-3Galb1-3GalNAcb1-4Galb1-4Glc)]			5560 µM	2080 µM	
CC(=O)N[C@H]1[C@H](O[C@@H]2[C@H](O[C@]3(C(=O)O)C[C@H](O)[C@@H](NC(C)=O)[C@H]([C@H](O)[C@H](O)CO)O3)[C@@H](O)[C@H](O[C@H]3[C@H](O)[C@@H](O)C(O)O[C@@H]3CO)O[C@@H]2CO)O[C@H](CO)[C@H](O)[C@@H]1O[C@@H]1O[C@H](CO)[C@H](O)[C@H](O[C@]2(C(=O)O)C[C@H](O)[C@@H](NC(C)=O)[C@H]([C@H](O)[C@@H](CO)O[C@]3(C(=O)O)C[C@H](O)[C@@H](NC(C)=O)[C@H]([C@H](O)[C@H](O)CO)O3)O2)[C@H]1O (stereo partly drawn) [GT1a, GT1a ganglioside oligosaccharide (Neu5Aca2-8Neu5Aca2-3Galb1-3GalNAcb1-4(Neu5Aca2-3)Galb1-4Glc)]					210 ± 70 M⁻¹
CC(=O)NC1C(OC2C(CO)OC(OC3C(CO)OC(O)C(O)C3O)C(O)C2OC2(C(=O)O)CC(O)C(NC(C)=O)C(C(O)C(CO)OC3(C(=O)O)CC(O)C(NC(C)=O)C(C(O)C(CO)OC4(C(=O)O)CC(O)C(NC(C)=O)C(C(O)C(O)CO)O4)O3)O2)OC(CO)C(O)C1O (stereo not drawn) [GT2]	230 ± 50 M^–1	<100 M^–1			
CC(=O)N[C@H]1[C@H](O[C@@H]2[C@H](O[C@]3(C(=O)O)C[C@H](O)[C@@H](NC(C)=O)[C@H]([C@H](O)[C@H](O)CO)O3)[C@@H](O)[C@H](O[C@H]3[C@H](O)[C@@H](O)C(O)O[C@@H]3CO)O[C@@H]2CO)O[C@H](CO)[C@H](O)[C@@H]1O (stereo partly drawn) [GM2]	700 ± 200 M^–1	360 ± 90 M^–1			
CC(=O)NC1C(O)CC(OC(CO)C(O)C2OC(OC(CO)C(O)C3OC(OC4C(O)C(CO)OC(OC5C(CO)OC(O)C(O)C5O)C4O)(C(=O)O)CC(O)C3NC(C)=O)(C(=O)O)CC(O)C2NC(C)=O)(C(=O)O)OC1C(O)C(O)CO (stereo not drawn) [GT3, GT3 ganglioside oligosaccharide (Neu5Aca2-8Neu5Aca2-8Neu5Aca2-3Galb1-4Glc)]				3230 µM	
CC(=O)N[C@H]1[C@H]([C@H](O)[C@H](O)CO)O[C@@](O[C@H](CO)[C@@H](O)[C@@H]2O[C@@](O[C@H]3[C@@H](O)[C@@H](CO)O[C@@H](O[C@H]4[C@H](O)[C@@H](O)C(O)O[C@@H]4CO)[C@@H]3O)(C(=O)O)C[C@H](O)[C@H]2NC(C)=O)(C(=O)O)C[C@@H]1O (stereo partly drawn) [GD3]	420 ± 140 M^–1	340 ± 60 M^–1			
CC(=O)NC1C(O)CC(OC(CO)C(O)C2OC(OC(CO)C(O)C3OC(OC4C(O)C(CO)OC(OC5C(CO)OC(O)C(O)C5O)C4O)(C(=O)O)CC(O)C3NC(C)=O)(C(=O)O)CC(O)C2NC(C)=O)(C(=O)O)OC1C(O)C(O)CO (stereo not drawn) [GT3]	310 ± 150 M^–1	do not show any detectable binding			
CC(=O)N[C@H]1[C@H](O[C@@H]2[C@H](O[C@]3(C(=O)O)C[C@H](O)[C@@H](NC(C)=O)[C@H]([C@H](O)[C@@H](CO)O[C@]4(C(=O)O)C[C@H](O)[C@@H](NC(C)=O)[C@H]([C@H](O)[C@H](O)CO)O4)O3)[C@@H](O)[C@H](O[C@H]3[C@H](O)[C@@H](O)C(O)O[C@@H]3CO)O[C@@H]2CO)O[C@H](CO)[C@H](O)[C@@H]1O[C@@H]1O[C@H](CO)[C@H](O)[C@H](O)[C@H]1O (stereo partly drawn) [GD1b, GD1b ganglioside oligosaccharide (Galb1-3GalNAcb1-4(Neu5Aca2-8Neu5Aca2-3)Galb1-4Glc)]				2940 µM	
CC(=O)N[C@H]1[C@H](O[C@@H]2[C@H](O)[C@@H](O)[C@H](O[C@H]3[C@H](O)[C@@H](O)C(O)O[C@@H]3CO)O[C@@H]2CO)O[C@H](CO)[C@H](O)[C@@H]1O[C@@H]1O[C@H](CO)[C@H](O)[C@H](O[C@]2(C(=O)O)C[C@H](O)[C@@H](NC(C)=O)[C@H]([C@H](O)[C@H](O)CO)O2)[C@H]1O (stereo partly drawn) [GM1b]	480 ± 110 M^–1	180 ± 60 M^–1			
CC(=O)N[C@H]1[C@H](O[C@@H]2[C@H](O[C@]3(C(=O)O)C[C@H](O)[C@@H](NC(C)=O)[C@H]([C@H](O)[C@@H](CO)O[C@]4(C(=O)O)C[C@H](O)[C@@H](NC(C)=O)[C@H]([C@H](O)[C@H](O)CO)O4)O3)[C@@H](O)[C@H](O[C@H]3[C@H](O)[C@@H](O)C(O)O[C@@H]3CO)O[C@@H]2CO)O[C@H](CO)[C@H](O)[C@@H]1O[C@@H]1O[C@H](CO)[C@H](O)[C@H](O)[C@H]1O (stereo partly drawn) [GD1b]	340 ± 50 M^–1	do not show any detectable binding			
CC(=O)NC1C(O)CC(OC2C(O)C(OC3C(CO)OC(O)C(O)C3O)OC(CO)C2OC2OC(CO)C(O)C(OC3OC(CO)C(O)C(O)C3OC3OC(C)C(O)C(O)C3O)C2NC(C)=O)(C(=O)O)OC1C(O)C(O)CO (stereo not drawn) [fucosyl-GM1]	600 ± 130 M^–1	460 ± 150 M^–1			
CC(=O)N[C@H]1[C@H](O[C@@H]2[C@H](O[C@]3(C(=O)O)C[C@H](O)[C@@H](NC(C)=O)[C@H]([C@H](O)[C@H](O)CO)O3)[C@@H](O)[C@H](O[C@H]3[C@H](O)[C@@H](O)C(O)O[C@@H]3CO)O[C@@H]2CO)O[C@H](CO)[C@H](O)[C@@H]1O[C@@H]1O[C@H](CO)[C@H](O)[C@H](O)[C@H]1O (stereo partly drawn) [GM1a]	400 ± 140 M^–1	350 ± 80 M^–1			
CC(=O)N[C@H]1[C@H](O[C@@H]2[C@H](O[C@]3(C(=O)O)C[C@H](O)[C@@H](NC(C)=O)[C@H]([C@H](O)[C@H](O)CO)O3)[C@@H](O)[C@H](O[C@H]3[C@H](O)[C@@H](O)C(O)O[C@@H]3CO)O[C@@H]2CO)O[C@H](CO)[C@H](O)[C@@H]1O[C@@H]1O[C@H](CO)[C@H](O)[C@H](O[C@]2(C(=O)O)C[C@H](O)[C@@H](NC(C)=O)[C@H]([C@H](O)[C@@H](CO)O[C@]3(C(=O)O)C[C@H](O)[C@@H](NC(C)=O)[C@H]([C@H](O)[C@H](O)CO)O3)O2)[C@H]1O (stereo partly drawn) [GT1a]	210 ± 70 M^–1	do not show any detectable binding			
